Measurements gathered from unrelated publications.
Protocols differ between the studies behind these lines.
Target: Tyrosine-protein kinase Yes (YES1, Homo sapiens, UniProt P07947)

Compound | read-out | method | tested at | remaining binding
O=C(c1ccc(Nc2ncc(Cl)c(-c3cc4ccccc4s3)n2)cc1)N1CCC(N2CCCC2)CC1 | binding | competition with immobilised ligand | 1 µM | 71%
Cc1c(C(=O)O)cc(-c2ccc(C3CCNCC3)cc2)c2ccc(-c3ccc(C(F)(F)F)cc3)cc12 | cell-free assay | competition with immobilised ligand | 1 µM | 100%
Nc1ncc2c(n1)-c1c([nH]c3ccc(C#CC4CC4)cc13)CCCC2 | binding | competition with immobilised ligand | 1 µM | 100%
COc1ccnn2ncc(-c3ccnc(N(C)C)n3)c12 | binding |  | 1 µM | 100%
Cc1ccc(-n2nc(C(C)(C)C)cc2NC(=O)Nc2ccc(-n3c(N)c(C(N)=O)c4nc5ccccc5nc43)cc2)cc1 | cell-free assay | competition with immobilised ligand | 1 µM | 9.6%
C[C@@H](c1ccc(-n2cnc3c(N)ncnc32)cc1)N1CCc2nn(C)c(Cc3ccccc3)c2C1=O | binding | competition with immobilised ligand | 0.1 µM | 74%
c1cnn2ncc(-c3ccnc(N4CCC45COC5)n3)c2c1 | binding |  | 1 µM | 72%
CN1CCN(c2ccc(Nc3nccc(-c4cccc([N+](=O)[O-])c4)n3)cc2C(F)(F)F)CC1 | binding |  | 10 µM | 32%
C[C@H](NC(=O)c1cnc2n1[C@](C)(Cc1ccc(C#N)cc1)C(=O)N2c1cc(Cl)c(F)c(Cl)c1)C(=O)NC1(c2ccccn2)CC1 | cell-free assay | competition with immobilised ligand | 1 µM | 100%
Cc1cnc(Nc2ccc(C(=O)N3CCC(N4CCCC4)CC3)cc2)nc1-c1cc2ccccc2s1 | binding | competition with immobilised ligand | 1 µM | 43%
CC(=O)Nc1c(C(C)=O)c(=O)n(C)c2nc(-c3ccc(Cl)cc3Cl)c(-c3ccc(Cl)cc3)cc12 | cell-free assay | competition with immobilised ligand | 1 µM | 100%
N[C@@H]1CCN(c2nccc(-c3cnn4ncccc34)n2)C1 | binding |  | 1 µM | 100%
CN(C)c1ncnc(-c2ccc3nc(Nc4cc(CN5CCN(C(=O)CC(F)(F)F)CC5)ccn4)[nH]c3c2)c1Cl | cell-free assay | competition with immobilised ligand | 1 µM | 76%
C=CC(=O)N1CCC(C(=O)NCC(=O)N2CCN(c3nc(-c4cnc(N)nc4C(F)F)nc(N4CCOCC4)n3)CC2)CC1 | binding | competition with immobilised ligand | 1 µM | 97%
CN(C)c1nccc(-c2cnn3ncccc23)n1 | binding |  | 1 µM | 78%
O=C(NCC1CCOCC1)c1n[nH]cc1NC(=O)c1c(F)cccc1F | binding | competition with immobilised ligand | 1 µM | 99%
CN([C@@H]1CCc2c(CC(=O)O)c3cc(S(C)(=O)=O)ccc3n2C1)S(=O)(=O)c1ccc(F)cc1 | cell-free assay | competition with immobilised ligand | 1 µM | 88%
CN(C)c1nccc(-c2cnc3ncccn23)n1 | binding |  | 1 µM | 88%
CC(=O)N1CCC(c2ccc(C(=O)NC(=N)N)cc2C(F)(F)F)CC1 | cell-free assay | competition with immobilised ligand | 1 µM | 98%
COc1cnc(Nc2cccc(S(N)(=O)=O)c2)nc1N1CCN(c2ccccc2)CC1 | binding | competition with immobilised ligand | 1 µM | 89%
C[C@H]1CCN(c2nccc(-c3cnn4ncccc34)n2)C1 | binding |  | 1 µM | 94%
Cc1nc(C2CCN(C(=O)c3ccc(OC(F)(F)F)cc3N)CC2)c2ncc(N3CCN(C)CC3)cc2n1 | cell-free assay | competition with immobilised ligand | 1 µM | 100%
CNC(=O)[C@@H]1CC[C@@H](n2c(-c3ccc4cnccc4c3)nc3ccc(C(=O)NCc4cccc(C(N)=O)c4)cc32)C1 | binding | competition with immobilised ligand | 1 µM | 100%
CC(=O)C1=C(C)N(c2cccc(C(F)(F)F)c2)C(=O)N[C@@H]1c1ccc(C#N)nc1 | cell-free assay | competition with immobilised ligand | 1 µM | 81.1%
O=C(c1ccc(Nc2ncc(Cl)c(-c3ccc(Cl)s3)n2)cc1)N1CCC(N2CCCC2)CC1 | binding | competition with immobilised ligand | 1 µM | 55%
